Assay results from ChEMBL document CHEMBL1153796, “Isoprenylated chromone derivatives from the plant endophytic fungus Pestalotiopsis fici” (J Nat Prod, 2009).

Columns and labels:
MCF7 = assay: Cytotoxicity against human MCF7 cells after 48 hrs by MTT assay; assay type: functional, cell-based; conditions: MCF7, 48 h
[1] = system: Human immunodeficiency virus 1; assay: Antiviral activity against HIV1 infected human C8166 cells assessed as inhibition of viral replication after 4 days by p24 antigen capture ELISA; assay type: functional, organism-based; conditions: Human immunodeficiency virus 1, C8166, 96 h
HeLa = assay: Cytotoxicity against human HeLa cells after 48 hrs by MTT assay; assay type: functional, cell-based
Method in brief: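 Cells plated at 10^4/well and allowed to attach overnight. Exposed to compound dilutions from DMSO stock (vehicle 0.2% DMSO) for 4 h at 37 °C, then grown 48 h in fresh DMEM. MTT at 0.5 mg/mL added for 3 h, formazan dissolved in DMSO, absorbance at 540 nm; 5-fluorouracil as positive control.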

C8166 = assay: Cytotoxicity against human C8166 cells after 4 days by MTT assay; assay type: cell-based; conditions: C8166, 96 h
Method in brief: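 C8166 cells seeded at 3 × 10^4/well with various compound concentrations in triplicate, 37 °C, 5% CO2, run alongside the HIV-1 assay.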

SMILES | IC50 (MCF7) [µM] | EC50 [1] [µM] | IC50 (HeLa) [µM] | CC50 (C8166) [µM]
CC(C)=CC=C1C2=C(C[C@H](O)[C@@H]1O)C(=O)CC(C)(C)O2 (mixture of isomers) | > 144 | 89.2 | > 144 | –
O=c1[nH]cc(F)c(=O)[nH]1 [FLUOROURACIL] | – | – | 10 | –
CC(C)=CC[C@]12O[C@H]1[C@@H](O)CC1=C2OC(C)(C)CC1=O [PESTALOFICIOL F] | > 144 | > 100 | > 144 | –
CC1(C)CC(=O)C2=C(O1)C1=C[C@@H](C(C)(C)O)O[C@H]1[C@@H](O)C2 [PESTALOFICIOL I] | 136 | > 100 | > 136 | –
CC(C)=CCc1cc(O)cc2c1OC(C)(C)CC2=O [PESTALOFICIOL J] | > 154 | 8 | 21.2 | > 100
CC(=O)OC1=CC(C)(C)Oc2c(CC=C(C)C)cc(O)cc21 [PESTALOFICIOL K] | > 132 | 78.2 | 99.3 | –
COC(=O)c1cc(OC)cc(O)c1C(=O)c1c(O)cc(C)c(C2=CC(C)(C)Oc3c(CC=C(C)C)cc(O)cc32)c1O [PESTALOFICIOL L] | 17.4 | > 100 | 8.7 | –
